Experimental findings from ChEMBL document CHEMBL2331476, “A novel semisynthetic flavonoid 7-O-galloyltaxifolin upregulates heme oxygenase-1 in RAW264.7 cells via MAPK/Nrf2 pathway” (J Med Chem, 2013) are described below.

The structures appear in SMILES notation. Activity calls are given as the source filed them. The rule behind the calls is not given here.

In data set [1] the target is MAP kinase p38 (Homo sapiens) (UniProt O15264+Q15759+Q16539+P53778). The data set is described as follows: Activation of p38MAPK in mouse RAW264.7 cells assessed as phosphorylation at Thr180/Tyr182 at 5 uM after 30 mins by Western blotting analysis. In kind it is cell-based. Put shortly:
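Serum-starved RAW264.7 cells were treated 30 min with 5 μM anisomycin in serum-free medium. Whole-cell lysate was made in Tris/NaCl/SDS/NP-40/Triton buffer with phosphatase and protease inhibitors, pH 7.4, and 35 μg/lane run on 10% SDS-PAGE. Blots were probed for p38 dually phosphorylated at Thr180/Tyr182 versus total p38, with chemiluminescent detection.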

For data set [2], the target named is T1, Nuclear factor erythroid 2-related factor 2 (Mus musculus) (UniProt Q60795).
T1 sequence (whole entry): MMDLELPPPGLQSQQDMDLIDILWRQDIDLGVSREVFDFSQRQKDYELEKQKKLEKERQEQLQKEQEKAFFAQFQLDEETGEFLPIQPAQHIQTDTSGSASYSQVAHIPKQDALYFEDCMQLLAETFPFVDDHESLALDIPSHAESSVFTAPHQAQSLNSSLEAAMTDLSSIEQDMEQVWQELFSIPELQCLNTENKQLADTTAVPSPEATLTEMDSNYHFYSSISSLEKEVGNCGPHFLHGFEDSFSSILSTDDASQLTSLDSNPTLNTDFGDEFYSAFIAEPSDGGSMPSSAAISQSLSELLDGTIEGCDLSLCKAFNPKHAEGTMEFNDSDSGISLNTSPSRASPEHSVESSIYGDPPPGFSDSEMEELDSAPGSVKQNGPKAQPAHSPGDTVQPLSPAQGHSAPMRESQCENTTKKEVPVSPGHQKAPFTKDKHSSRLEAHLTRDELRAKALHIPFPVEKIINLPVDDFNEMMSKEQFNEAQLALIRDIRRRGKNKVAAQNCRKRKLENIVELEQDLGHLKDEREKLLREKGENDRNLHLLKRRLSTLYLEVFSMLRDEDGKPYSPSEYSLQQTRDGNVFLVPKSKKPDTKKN
The data set is described as follows: Activation of Nrf2 in mouse RAW264.7 cells assessed as upregulation of HO1 protein expression at 50 uM after 6 hrs by Western blotting analysis. In kind it is cell-based. The procedure, abridged: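 HO-1 protein in whole-cell lysates (20 μg/lane) of serum-starved RAW264.7 cells after 6 h at 10-50 μM or 50 μM for 1-6 h in serum-free medium, 0.1% DMSO control. Chemiluminescent Western blot; HO-1 densitometry normalized to actin, mean of three experiments.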
On the technique in general: Immunoblotting shows a protein as a band on a membrane.

Data set [3] concerns the target T1, Nuclear factor erythroid 2-related factor 2 (Mus musculus). Briefly: Activation of Nrf2 in mouse RAW264.7 cells assessed as upregulation of Hmox1 gene expression at 50 uM after 6 hrs by real-time PCR analysis relative to GAPDH mRNA expression. In kind it is cell-based. Put shortly: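 Serum-starved RAW264.7 cells were exposed for 6 h in serum-free medium against a 0.1% DMSO control. Total RNA (2 μg) was reverse-transcribed, then TaqMan qPCR run for Hmox1 and Gapdh over 40 cycles. Crossing points were taken by second-derivative maximum, and fold change calculated by the 2^−ΔΔCT method normalized to Gapdh. Mean ± SD of three experiments.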
A general note: In qPCR the cycle at which signal appears reflects the starting amount.

Data set [4] relates to RAW264.7. The data set is described as follows: Cytotoxicity against mouse RAW264.7 cells assessed as decreased cell viability at 50 uM after 6 hrs by MTT assay. Particulars: raw264.7, 6 h. The format is cell-based. The procedure, abridged:
(§1)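 Serum-starved RAW264.7 cells exposed 6 h at 10 or 50 μM; 0.1% DMSO control (100% viability), 1.5% Triton X-100 positive control. Cells washed and incubated 2 h at 37 °C with 0.5 mg/mL MTT in serum-free medium. Formazan dissolved in DMSO, A540 read, viability relative to DMSO-treated cells.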
(Tetrazolium assays rely on reduction of a dye to a coloured formazan, in cell work by metabolically active cells.)

Data set [5] has as its system RAW264.7. Briefly: Drug uptake in mouse RAW264.7 cells measured per 10^6 cells at 50 uM after 3 hrs. The following applies: raw264.7, 3 h. In kind it is ADME, cell-based. Put shortly:
(§2)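 Cells given 50 μM for up to 6 h, then scraped, washed twice in PBS and sonicated in methanol with 5% acetic acid. Supernatant analysed by UPLC on a phenyl column (water/1% acetic acid/methanol to methanol gradient, 35 °C) with negative ESI-QqTOF MS. Contents expressed as nmol per 10⁶ cells.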

Data set [6] has as its target T1, Nuclear factor erythroid 2-related factor 2 (Mus musculus). Briefly: Activation of Nrf2 in mouse RAW264.7 cells assessed as upregulation of Hmox1 gene expression at 10 to 50 uM after 6 hrs by real-time PCR analysis relative to GAPDH mRNA expression. In kind it is cell-based. The procedure, abridged: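 RAW264.7 cells treated 6 h in serum-free medium, 0.1% DMSO control. Total RNA (2 μg) reverse transcribed; TaqMan qPCR for Hmox1 and Gapdh, 40 cycles. Relative expression by 2^−ΔΔCT, normalized to Gapdh; mean ± SD of three experiments.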

In data set [7] the test system is RAW264.7. The data set is described as follows: Stability in mouse RAW264.7 cells assessed as gallic acid level at 50 uM after 6 hrs by HPLC/MS analysis. The format is ADME, cell-based. Particulars: raw264.7, 6 h.
Data set [8] relates to RAW264.7. Briefly: Drug uptake in mouse RAW264.7 cells measured per 10^6 cells at 50 uM after 6 hrs. Particulars: raw264.7, 6 h. The format is ADME, cell-based. The procedure, abridged:
as §2

Data set [9] has as its system RAW264.7. Briefly: Drug uptake in mouse RAW264.7 cells at 50 uM after 10 mins. In kind it is ADME, cell-based. Particulars: raw264.7, 10 min. The procedure, abridged:
as §2

Data set [10] addresses T1, Nuclear factor erythroid 2-related factor 2 (Mus musculus). The data set is described as follows: Activation of Nrf2 in mouse RAW264.7 cells assessed as cytosolic accumulation at 50 uM after 3 hrs by Western blotting analysis. The format is cell-based. Put shortly:
(§3)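 RAW264.7 cells (passage 5−25) seeded at 1 × 10⁵ cells/cm², switched to serum-free medium after 8 h, left overnight, then treated 3 h in serum-free medium; 0.1% DMSO vehicle control. Cells were swollen in hypotonic HEPES/NP-40 buffer for the cytosolic fraction and nuclei extracted in high-salt buffer. Blots loaded 30 μg/lane, Nrf2 densitometry normalized to actin, mean of three experiments.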

For data set [11] the target is unchanged. Briefly: Activation of Nrf2 in mouse RAW264.7 cells assessed as nuclear accumulation at 50 uM after 3 hrs by Western blotting analysis. The format is cell-based. Put shortly:
as §3

Data set [12] deals with RAW264.7. Briefly: Cytotoxicity against mouse RAW264.7 cells assessed as decreased cell viability at 10 uM after 6 hrs by MTT assay. The following applies: raw264.7, 6 h. In kind it is cell-based. Put shortly: as §1

`COc1ccc(C[C@H]2NC[C@H](O)[C@H]2OC(C)=O)cc1`: in [1], the outcome was Active.
As to `O=C(O)c1cc(O)c(O)c(O)c1` [GALLIC ACID], the fold change (FC) in [2] and in data set [3] was 1.5 in each case. Moreover, in the data set with RAW264.7 [4], the Activity turned out to be 76%.
`O=C(Oc1cc(O)c2c(=O)c(O)c(-c3ccc(O)c(O)c3)oc2c1)c1cc(O)c(O)c(O)c1` returned a Drug uptake in the data set with RAW264.7 [5] of 8.08 nmol.
As to `O=C(Oc1c(-c2ccc(O)c(O)c2)oc2cc(O)cc(O)c2c1=O)c1cc(O)c(O)c(O)c1`, the fold change (FC) in data set [2] came out at 0.9. For the same compound, the outcome in data set [6] was inactive. Besides, the Stability result with RAW264.7 [7] is given as “Stable”. Also, the values for the Drug uptake in the data set on RAW264.7 [8], in the data set on RAW264.7 [5] and with RAW264.7 [9] were 1.8 nmol, 1.75 nmol and 85%, respectively. Further, the Activity with RAW264.7 [4] was 79%.
As to `O=c1c(O)c(-c2ccc(O)c(O)c2)oc2cc(O)cc(O)c12` [QUERCETIN], the result in data set [10] and in data set [11] was Active. Besides, the fold change (FC) in [2] was 1.9; in data set [3] it was 4.3. Besides, the Activity result with RAW264.7 [4] and with RAW264.7 [12] was “Non-toxic” each time.
Turning to `O=c1c(O[C@@H]2O[C@H](CO)[C@@H](O)[C@H](O)[C@H]2O)c(-c2ccc(O)c(O)c2)oc2cc(O)cc(O)c12` [ISOQUERCETIN], the fold change (FC) in [2] was 1. In addition, in data set [6], the result was inactive. The Activity result in the data set on RAW264.7 [4] and in the data set on RAW264.7 [12] was “Non-toxic” throughout.
`O=C1c2c(O)cc(O)cc2O[C@H](c2ccc(O)c(O)c2)[C@H]1O` [(+)-TAXIFOLIN]: the fold change (FC) in data set [2] was determined as 1. Further, the outcome in data set [6] was inactive. Also, the Activity entry in the data set with RAW264.7 [4] and in the data set with RAW264.7 [12] was “Non-toxic” throughout.
